Data on 1 compound can be found in ChEMBL document CHEMBL3232870, “Discovery of 3-(4-methanesulfonylphenoxy)-N-[1-(2-methoxy-ethoxymethyl)-1H-pyrazol-3-yl]-5-(3-methylpyridin-2-yl)-benzamide as a novel glucokinase activator (GKA) for the treatment of type 2 diabetes mellitus” (Bioorg Med Chem, 2014).

The subject of data set [1] is Salmonella typhimurium. Put plainly: Genotoxicity in Salmonella typhimurium TA98 assessed as increase in number of revertants at 1.5 to 5000 ug/plate by Ames test in absence of S9 fraction. The format is toxicity, organism-based. Particulars: salmonella enterica subsp. enterica serovar typhimurium. A digest of the protocol: (§1)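 Ames reverse mutation test by direct plate incorporation in S. typhimurium TA98 and TA100, with or without Aroclor 1254-induced rat liver S9 mix. Compound in DMSO at 1.5–5000 µg/plate, plated in top agar, incubated 37 °C for about 50 h, then revertant colonies counted. Plates were checked for precipitation and cytotoxicity. A positive was a reproducible, dose-related increase in revertants of more than 2-fold.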
On the technique in general: In the Ames test, an excess of revertant colonies over the control signals mutagenicity.

In data set [2] the test system is Mus musculus. Description: Toxicity in fasting C57BL/J6 mouse assessed as glucose lowering effect at 50 mg/kg, po after 30 to 360 mins. Also noted: dose 50 mg/kg, route oral. Particulars: in vivo; call rule not given here. In kind it is organism-based. Put shortly:
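Eight-week-old male C57BL/6 mice were fasted 6 h with free access to water, then dosed orally with compound or 0.5% methylcellulose vehicle, with no glucose challenge. Blood glucose was followed up to 360 min, n = 6 per group.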

Data set [3] relates to Salmonella typhimurium. Description: Cytotoxicity in Salmonella typhimurium TA100 at 1.5 to 5000 ug/plate in presence of S9 fraction. In kind it is organism-based. Particulars: salmonella enterica subsp. enterica serovar typhimurium. Put shortly: as §1
The nature of data set [4]: Metabolic stability in human liver microsomes assessed as compound remaining after 1 hr relative to control. As to conditions: read-out: Stability. In kind it is ADME. Put shortly:
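Liver microsomes from mouse, dog or human were incubated with compound for 1 h, and the percentage of compound remaining was determined.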
(In general: Liver microsomes are a subcellular fraction often used to study metabolism.)

The nature of data set [5]: Volume of distribution at steady state in ICR mouse at 3 mg/kg, iv and 10 mg/kg, po. The format is ADME, organism-based. As to conditions: in vivo, read-out: Vdss. A digest of the protocol: (§2)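 Male ICR mice and 7-week-old SD rats received a 3 mg/kg iv bolus or a 10 mg/kg oral gavage dose. Plasma was precipitated with 2 volumes of acetonitrile and analysed by HPLC. Parameters came from noncompartmental analysis.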

The nature of data set [6]: Oral bioavailability in ICR mouse at 10 mg/kg. In kind it is ADME, organism-based. As to conditions: in vivo. A digest of the protocol: as §2
The nature of data set [7]: Cmax in male Sprague-Dawley rat at 1000 mg/kg, po measured on day 14. In kind it is ADME, organism-based. Also noted: dose 1000 mg/kg, route oral. As to conditions: in vivo. A digest of the protocol: (§3)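 Sprague–Dawley rats, 5 weeks old at arrival, both sexes. Given the compound by oral gavage once daily for 14 days at 0, 250, 500 or 1000 mg/kg/day, with 0.5% methylcellulose as vehicle. Toxicokinetic parameters were determined on Day 1 and Day 14.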

Data set [8] is described as follows: Cmax in female Sprague-Dawley rat at 250 mg/kg, po measured on day 1. In kind it is ADME, organism-based. Also noted: dose 250 mg/kg, route oral. As to conditions: in vivo. A digest of the protocol: as §3
Data set [9] in a line: Cmax in female Sprague-Dawley rat at 250 mg/kg, po measured on day 14. In kind it is ADME, organism-based. Also noted: dose 250 mg/kg, route oral. Particulars: in vivo. Put shortly: as §3
The nature of data set [10]: Tmax in male Sprague-Dawley rat at 1000 mg/kg, po measured on day 1. In kind it is ADME, organism-based. Also noted: dose 1000 mg/kg, route oral. Particulars: in vivo. Put shortly:
(§4)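 Sprague–Dawley rats of both sexes, 5 weeks old at arrival, received daily oral gavage at 0, 250, 500 or 1000 mg/kg/day for 14 days. Vehicle was 0.5% methylcellulose at 10 mL/kg. Toxicokinetics were taken on Day 1 and Day 14. Necropsy was by Day 15. Testis was fixed in modified Davidson's fixative, paraffin-sectioned and H&E-stained, with histopathology on control and high-dose groups only.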

Data set [11] is described as follows: AUC (0 to t) in male Sprague-Dawley rat at 250 mg/kg, po measured on day 14. Also noted: dose 250 mg/kg, route oral. As to conditions: plasma. The format is ADME, organism-based. Put shortly: as §3
The nature of data set [12]: AUC (0 to t) in male Sprague-Dawley rat at 1000 mg/kg, po measured on day 14. The format is ADME, organism-based. Also noted: dose 1000 mg/kg, route oral. Particulars: plasma. A digest of the protocol: as §3
Data set [13] relates to Rattus norvegicus. Description: Toxicity in Sprague-Dawley rat assessed as seminiferous tubule degeneration at 250 to 1000 mg/kg, po by hematoxylin and eosin staining-based microscopy. In kind it is organism-based. Also noted: dose 250-1000 mg/kg, route oral. Particulars: in vivo. A digest of the protocol:
as §4

Data set [14] has as its system Canis familiaris. Put plainly: Toxicity in Beagle dog assessed as testicular effect administered repeated dose level of 300 mg/kg/day, po administered on days 3, 6 and 8 by hematoxylin and eosin staining-based microscopy. In kind it is organism-based, Canis lupus familiaris. Also noted: route oral. As to conditions: in vivo. A digest of the protocol:
(§5)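 Dogs received escalating oral doses of 100, 300 and 1000 mg/kg/day over 8 days (Days 3, 6 and 8 for each dose). Vehicle was 0.5% methylcellulose at 5 mL/kg. Two animals were necropsied at termination, and testes were fixed in modified Davidson's fixative, paraffin-embedded, H&E-stained and examined microscopically.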

The test system of data set [15] is Canis familiaris. Put plainly: Toxicity in Beagle dog assessed as testicular effect administered repeated dose level of 1000 mg/kg/day, po administered on days 3, 6 and 8 by hematoxylin and eosin staining-based microscopy. As to conditions: in vivo. Also noted: route oral. In kind it is organism-based, Canis lupus familiaris. Put shortly: as §5
Data set [16] deals with T1, Hexokinase-4 (Homo sapiens, UniProt P35557).
T1 sequence (P35557 whole entry): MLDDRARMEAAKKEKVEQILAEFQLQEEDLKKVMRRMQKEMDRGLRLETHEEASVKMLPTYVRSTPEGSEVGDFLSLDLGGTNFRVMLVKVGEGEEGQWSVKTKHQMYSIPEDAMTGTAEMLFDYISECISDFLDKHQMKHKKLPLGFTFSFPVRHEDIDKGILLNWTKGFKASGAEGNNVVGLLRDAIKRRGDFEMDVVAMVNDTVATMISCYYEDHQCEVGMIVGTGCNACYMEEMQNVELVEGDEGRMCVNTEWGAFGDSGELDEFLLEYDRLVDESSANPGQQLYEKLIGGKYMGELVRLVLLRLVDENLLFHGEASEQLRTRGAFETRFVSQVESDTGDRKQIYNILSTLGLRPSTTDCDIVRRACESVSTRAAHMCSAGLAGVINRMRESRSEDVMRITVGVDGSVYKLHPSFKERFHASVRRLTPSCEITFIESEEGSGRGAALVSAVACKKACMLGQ
Description: Activation of recombinant human pancreatic glucokinase using 10 mM glucose by spectrophotometry. A digest of the protocol: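 Purified recombinant human pancreatic glucokinase, compounds in DMSO. Buffer: 25 mM HEPES pH 7.4, 10 mM glucose, 25 mM KCl, 1 mM MgCl2, 1 mM DTT, 1 mM ATP, 1 mM NADP, 2.5 U/mL G6PDH. Activity was expressed against DMSO-only control (100%). EC50 came from 12 concentrations fitted to a variable-slope sigmoidal curve. Values are means of three duplicate runs.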

In data set [17] the test system is Hepatocyte. Put plainly: Induction of 2-Deoxy-D-[3H]-glucose uptake in rat Hepatocytes using 5.5 mM glucose after 4 hrs by liquid scintillation counting. The format is functional. Put shortly:
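Rat primary hepatocytes, isolated by collagenase liver perfusion, viability over 85%. Cells attached 36 h on collagen I in MEM with 10% FBS, then serum-starved 12 h. Incubated 4 h in serum-free MEM with 5.5 mM glucose and 2-deoxy-D-[3H]-glucose, with or without compound. Washed in ice-cold PBS, lysed in 0.1 N NaOH, scintillation counted, expressed as % increase over control.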

Data set [18] in a line: Increase in 11 mM glucose-stimulated insulin secretion in Sprague-Dawley rat Pancreatic islet measured for 1 hr by ELISA. The format is functional. Put shortly: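 Islets isolated from male Sprague–Dawley rat pancreas, five per well. Islets were pre-incubated 30 min in HEPES-buffered Krebs–Ringer buffer (pH 7.4) with low glucose, then moved to the same buffer with glucose (11 mM) plus test compound. Static incubation ran at 37 °C in a shaking waterbath under 5% CO₂. Buffer was sampled at 1 h, insulin measured by ELISA, and reported as % increase versus control.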
(In an ELISA, binding on a coated surface is turned into a signal by an enzyme label.)

Data set [19] has as its target Cytochrome P450 3A (Homo sapiens, UniProt P08684+P20815+Q9HB55+P24462). Description: Inhibition of CYP3A in human liver microsomes. The format is ADME. A digest of the protocol: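 Pooled human liver microsomes at 0.25 mg/mL, each with a CYP-selective substrate and test compound up to 25 µM, preincubated at 37 °C. It is stopped on ice with ice-cold acetonitrile and centrifuged, and the supernatant is analysed by LC–MS/MS.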

As a reminder, the bioavailability is the share of a dose that reaches the circulation, judged against a reference dose that is usually intravenous. Read a high bioavailability as much systemic uptake. The Cmax is the highest concentration seen after dosing. As usually defined, the Tmax is the time at which the peak concentration occurs. What is called AUC(0-t) is the area under the concentration-time curve up to a stated or last time point. Low readings indicate less exposure, high ones more exposure. By EC50 is commonly meant the midpoint of the concentration-response curve.

Turning to `COCCOCn1ccc(NC(=O)c2cc(Oc3ccc(S(C)(=O)=O)cc3)cc(-c3ncccc3C)c2)n1`, the Activity entry in data set [1] was “Non-toxic”; in data set [2], “Toxic”; in [3], “Non-toxic”; in data set [13] it was “Non-toxic”; in data set [14] it was “Non-toxic”; in data set [15], “Non-toxic”. Further, in [4], the remaining at 1 h was more than 60%. In addition, the Vd in data set [5] came out at 0.18 L/kg. Further, in data set [6], the bioavailability stood at 24%. The results for the Cmax in data set [7], in data set [8] and in data set [9] were 3090 ng/mL, 3450 ng/mL and 5200 ng/mL, respectively. Also, the Tmax in data set [10] was determined as 4 h. For the same compound, the AUC(0-t) in data set [11] came to 8180 ng·h/mL; in data set [12], 25000 ng·h/mL. Further, the EC50 in data set [16] amounted to 315 nM. The entries for the “fold change (FC)” value in data set [17] and in data set [18] were 2.23 and 3, respectively. Further, in data set [19], the “inhibition (INH)” value was “Not Active”.
